Published values collected from several papers.
Protocols differ between the studies behind these lines. pIC50: −log10 of the molar value.

SMILES	cell line	test	conditions	pIC50
COc1ccc(-c2cc(-c3ccc(Br)cc3)c3c(=O)n(C)c(=O)n(C)c3n2)cc1	HCT-116	cell growth or viability, MTT	48 h	4.97
O=C(CCO)NCc1ccccc1	DH82	NO release, inhibitor, Griess	24 h, LPS-stimulated	4.24
CCOc1nc(-c2cccc(O)c2)cc(-c2cc3ccccc3nc2N2CCOCC2)c1C#N	NFS-60	cell growth or viability, MTT	72 h	7.07
C=CC(=O)N1CCN(c2nc(=O)n(-c3c(C)ccnc3C(C)C)c3nc(-c4c(O)cccc4F)c(F)cc23)[C@@H](C)C1	PC-9	cell growth or viability, ATP luminescence	–	< 5.00
NCCC(=O)NCc1ccccc1	DH82	NO release, inhibitor, Griess	24 h, LPS-stimulated	3.80
COc1ccc(-c2cc(-c3cccc(Br)c3)c3c(=O)n(C)c(=O)n(C)c3n2)cc1	HCT-116	cell growth or viability, MTT	48 h	5.10
NC(=O)c1ccncc1	DH82	PGE2 release, inhibitor, ELISA	24 h, LPS-stimulated	< 3.70
C=CC(=O)Nc1cc(Nc2nccc(-c3cn(C)c4ccccc34)n2)c(OC)cc1N(C)CCN(C)C	PC-9	cell growth or viability, MTS	72 h	5.84
Cn1nnc2c(C(N)=O)ncn2c1=O	U-87 MG	cell growth or viability, trypan blue	72 h	4.30
CC1(C)CCC(CN2CCN(c3ccc(C(=O)NS(=O)(=O)c4ccc(NCC5CCOCC5)c([N+](=O)[O-])c4)c(Oc4cnc5[nH]ccc5c4)c3)CC2)=C(c2ccc(Cl)cc2)C1	DOHH-2	cell growth or viability, ATP luminescence	48 h	7.11
C=C(F)C(=O)N1CCN(c2nc(OC[C@@H]3CCCN3C)nc3c2CCN(c2cccc4cccc(Cl)c24)C3)C[C@@H]1CC#N	AGS	cell growth or viability, ATP luminescence	3D culture	< 6.00
Cc1nc2cccc(N)c2c(=O)n1C1CCC(=O)NC1=O (stereo not drawn)	NCI-H929	cell growth or viability, CCK-8	96 h	> 6.48
O=C(CCNNC(=O)c1ccncc1)NCc1ccccc1	DH82	PGE2 release, inhibitor, ELISA	24 h, LPS-stimulated	< 3.70
COc1cc2c3c(n(CCCNCCO)c(=O)c2cc1OC)-c1nc2c(cc1C3=O)OCO2	Raji	cell growth or viability, MTS	72 h	6.88
Nc1n[nH]c2nc(-c3cccc(O)c3)cc(-c3cc4ccccc4nc3N3CCOCC3)c12	NFS-60	cell growth or viability, MTT	72 h	7.19
COCCC(=O)NCc1ccccc1	DH82	NO release, inhibitor, Griess	24 h, LPS-stimulated	3.77
CCCOc1nc(-c2cccc(O)c2)cc(-c2cc3ccccc3nc2N2CCOCC2)c1C#N	NFS-60	cell growth or viability, MTT	72 h	6.82
COc1cc2c3c(n(CCCNC(C)C)c(=O)c2cc1OC)-c1nc2c(cc1C3=O)OCO2	Raji	cell growth or viability, MTS	72 h	6.74
